Measurements: ChEMBL document CHEMBL1795269, “Novel (E)-5-styryl-2,2'-bithiophene derivatives as ligands for β-amyloid plaques” (Eur J Med Chem, 2011)

Assays:
[1] = Octanol-phosphate buffer partition coefficient, log D of the compound at pH 7.4; type: physicochemical
Procedure, shortened: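 Radiotracer added to premixed n-octanol (3 g) and PBS (0.05 M, pH 7.4; 3 g), and partitioned between the two phases.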

Blood [2] = experiment: Biodistribution in Kunming mouse blood at 1 uCi, iv after 2 mins by gamma counting; type: ADME, organism-based; conditions: in vivo
Procedure, shortened: (§1)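 Female normal KunMing mice, about 20 g. [125I]-labelled tracer (1 μCi) in 100 μL saline injected into the tail vein. Mice killed at set times after injection; organs removed, weighed and counted in a gamma counter. %ID/g of wet tissue calculated against diluted aliquots of the injected dose.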

Blood [3] = experiment: Biodistribution in Kunming mouse blood at 1 uCi, iv after 15 mins by gamma counting; type: ADME, organism-based; conditions: in vivo, 0.25 h; procedure, shortened: as §1
Blood [4] = experiment: Biodistribution in Kunming mouse blood at 1 uCi, iv after 30 mins by gamma counting; type: ADME, organism-based; conditions: in vivo, 0.5 h; procedure, shortened: as §1
Blood [5] = experiment: Biodistribution in Kunming mouse blood at 1 uCi, iv after 60 mins by gamma counting; type: ADME, organism-based; conditions: in vivo, 1 h; procedure, shortened: as §1
Blood [6] = experiment: Biodistribution in Kunming mouse blood at 1 uCi, iv after 120 mins by gamma counting; type: ADME, organism-based; conditions: in vivo, 2 h; procedure, shortened: as §1
Brain [7] = experiment: Biodistribution in Kunming mouse brain at 1 uCi, iv after 2 mins by gamma counting; type: ADME, organism-based; conditions: in vivo; procedure, shortened: as §1
Brain [8] = experiment: Biodistribution in Kunming mouse brain at 1 uCi, iv after 15 mins by gamma counting; type: ADME, organism-based; conditions: in vivo, 0.25 h; procedure, shortened: as §1
Brain [9] = experiment: Biodistribution in Kunming mouse brain at 1 uCi, iv after 30 mins by gamma counting; type: ADME, organism-based; conditions: in vivo, 0.5 h; procedure, shortened: as §1
Brain [10] = experiment: Biodistribution in Kunming mouse brain at 1 uCi, iv after 60 mins by gamma counting; type: ADME, organism-based; conditions: in vivo, 1 h; procedure, shortened: as §1
Brain [11] = experiment: Biodistribution in Kunming mouse brain at 1 uCi, iv after 120 mins by gamma counting; type: ADME, organism-based; conditions: in vivo, 2 h; procedure, shortened: as §1
Heart [12] = experiment: Biodistribution in Kunming mouse heart at 1 uCi, iv after 2 mins by gamma counting; type: ADME, organism-based; conditions: in vivo; procedure, shortened: as §1
Heart [13] = experiment: Biodistribution in Kunming mouse heart at 1 uCi, iv after 15 mins by gamma counting; type: ADME, organism-based; conditions: in vivo, 0.25 h; procedure, shortened: as §1
Heart [14] = experiment: Biodistribution in Kunming mouse heart at 1 uCi, iv after 30 mins by gamma counting; type: ADME, organism-based; conditions: in vivo, 0.5 h; procedure, shortened: as §1
Heart [15] = experiment: Biodistribution in Kunming mouse heart at 1 uCi, iv after 60 mins by gamma counting; type: ADME, organism-based; conditions: in vivo, 1 h; procedure, shortened: as §1
Heart [16] = experiment: Biodistribution in Kunming mouse heart at 1 uCi, iv after 120 mins by gamma counting; type: ADME, organism-based; conditions: in vivo, 2 h; procedure, shortened: as §1
Liver [17] = experiment: Biodistribution in Kunming mouse liver at 1 uCi, iv after 2 mins by gamma counting; type: ADME, organism-based; conditions: in vivo; procedure, shortened: as §1
Liver [18] = experiment: Biodistribution in Kunming mouse liver at 1 uCi, iv after 15 mins by gamma counting; type: ADME, organism-based; conditions: in vivo, 0.25 h; procedure, shortened: as §1
Liver [19] = experiment: Biodistribution in Kunming mouse liver at 1 uCi, iv after 30 mins by gamma counting; type: ADME, organism-based; conditions: in vivo, 0.5 h; procedure, shortened: as §1
Liver [20] = experiment: Biodistribution in Kunming mouse liver at 1 uCi, iv after 60 mins by gamma counting; type: ADME, organism-based; conditions: in vivo, 1 h; procedure, shortened: as §1
Liver [21] = experiment: Biodistribution in Kunming mouse liver at 1 uCi, iv after 120 mins by gamma counting; type: ADME, organism-based; conditions: in vivo, 2 h; procedure, shortened: as §1
Spleen [22] = experiment: Biodistribution in Kunming mouse spleen at 1 uCi, iv after 2 mins by gamma counting; type: ADME, organism-based; conditions: in vivo; procedure, shortened: as §1
Spleen [23] = experiment: Biodistribution in Kunming mouse spleen at 1 uCi, iv after 15 mins by gamma counting; type: ADME, organism-based; conditions: in vivo, 0.25 h; procedure, shortened: as §1
Spleen [24] = experiment: Biodistribution in Kunming mouse spleen at 1 uCi, iv after 30 mins by gamma counting; type: ADME, organism-based; conditions: in vivo, 0.5 h; procedure, shortened: as §1
Spleen [25] = experiment: Biodistribution in Kunming mouse spleen at 1 uCi, iv after 60 mins by gamma counting; type: ADME, organism-based; conditions: in vivo, 1 h; procedure, shortened: as §1
Spleen [26] = experiment: Biodistribution in Kunming mouse spleen at 1 uCi, iv after 120 mins by gamma counting; type: ADME, organism-based; conditions: in vivo, 2 h; procedure, shortened: as §1
Lung [27] = experiment: Biodistribution in Kunming mouse lung at 1 uCi, iv after 2 mins by gamma counting; type: ADME, organism-based; conditions: in vivo; procedure, shortened: as §1
Lung [28] = experiment: Biodistribution in Kunming mouse lung at 1 uCi, iv after 15 mins by gamma counting; type: ADME, organism-based; conditions: in vivo, 0.25 h; procedure, shortened: as §1
Lung [29] = experiment: Biodistribution in Kunming mouse lung at 1 uCi, iv after 30 mins by gamma counting; type: ADME, organism-based; conditions: in vivo, 0.5 h; procedure, shortened: as §1
Lung [30] = experiment: Biodistribution in Kunming mouse lung at 1 uCi, iv after 60 mins by gamma counting; type: ADME, organism-based; conditions: in vivo, 1 h; procedure, shortened: as §1
Lung [31] = experiment: Biodistribution in Kunming mouse lung at 1 uCi, iv after 120 mins by gamma counting; type: ADME, organism-based; conditions: in vivo, 2 h; procedure, shortened: as §1
Kidney [32] = experiment: Biodistribution in Kunming mouse kidney at 1 uCi, iv after 2 mins by gamma counting; type: ADME, organism-based; conditions: in vivo; procedure, shortened: as §1
Kidney [33] = experiment: Biodistribution in Kunming mouse kidney at 1 uCi, iv after 15 mins by gamma counting; type: ADME, organism-based; conditions: in vivo, 0.25 h; procedure, shortened: as §1
Kidney [34] = experiment: Biodistribution in Kunming mouse kidney at 1 uCi, iv after 60 mins by gamma counting; type: ADME, organism-based; conditions: in vivo, 1 h; procedure, shortened: as §1
Kidney [35] = experiment: Biodistribution in Kunming mouse kidney at 1 uCi, iv after 120 mins by gamma counting; type: ADME, organism-based; conditions: in vivo, 2 h; procedure, shortened: as §1
Stomach [36] = experiment: Biodistribution in Kunming mouse stomach assessed per organ at 1 uCi, iv after 2 mins by gamma counting; type: ADME, organism-based; conditions: in vivo; procedure, shortened: as §1
Stomach [37] = experiment: Biodistribution in Kunming mouse stomach assessed per organ at 1 uCi, iv after 15 mins by gamma counting; type: ADME, organism-based; conditions: in vivo, 0.25 h; procedure, shortened: as §1
Stomach [38] = experiment: Biodistribution in Kunming mouse stomach assessed per organ at 1 uCi, iv after 30 mins by gamma counting; type: ADME, organism-based; conditions: in vivo, 0.5 h; procedure, shortened: as §1
Stomach [39] = experiment: Biodistribution in Kunming mouse stomach assessed per organ at 1 uCi, iv after 60 mins by gamma counting; type: ADME, organism-based; conditions: in vivo, 1 h
Stomach [40] = experiment: Biodistribution in Kunming mouse stomach assessed per organ at 1 uCi, iv after 120 mins by gamma counting; type: ADME, organism-based; conditions: in vivo, 2 h; procedure, shortened: as §1
Muscle tissue [41] = experiment: Biodistribution in Kunming mouse muscle at 1 uCi, iv after 2 mins by gamma counting; type: ADME, organism-based; conditions: in vivo; procedure, shortened: as §1
Muscle tissue [42] = experiment: Biodistribution in Kunming mouse muscle at 1 uCi, iv after 15 mins by gamma counting; type: ADME, organism-based; conditions: in vivo, 0.25 h; procedure, shortened: as §1
Muscle tissue [43] = experiment: Biodistribution in Kunming mouse muscle at 1 uCi, iv after 30 mins by gamma counting; type: ADME, organism-based; conditions: in vivo, 0.5 h; procedure, shortened: as §1
Muscle tissue [44] = experiment: Biodistribution in Kunming mouse muscle at 1 uCi, iv after 60 mins by gamma counting; type: ADME, organism-based; conditions: in vivo, 1 h; procedure, shortened: as §1
Muscle tissue [45] = experiment: Biodistribution in Kunming mouse muscle at 1 uCi, iv after 120 mins by gamma counting; type: ADME, organism-based; conditions: in vivo, 2 h; procedure, shortened: as §1
Kidney [46] = experiment: Biodistribution in Kunming mouse kidney at 1 uCi, iv after 30 mins by gamma counting; type: ADME, organism-based; conditions: in vivo, 0.5 h; procedure, shortened: as §1

## COc1ccc(/C=C/c2ccc(-c3ccc([125I])s3)s2)cc1
[1]
  logD: 3.07
Blood [2]
  Drug uptake: 11.21 % ID/g
Blood [3]
  Drug uptake: 7.99 % ID/g
Blood [4]
  Drug uptake: 6.18 % ID/g
Blood [5]
  Drug uptake: 6.7 % ID/g
Blood [6]
  Drug uptake: 6.85 % ID/g
Brain [7]
  Drug uptake: 0.5 % ID/g
Brain [8]
  Drug uptake: 0.44 % ID/g
Brain [9]
  Drug uptake: 0.39 % ID/g
Brain [10]
  Drug uptake: 0.5 % ID/g
Brain [11]
  Drug uptake: 0.59 % ID/g
Heart [12]
  Drug uptake: 5.08 % ID/g
Heart [13]
  Drug uptake: 6.25 % ID/g
Heart [14]
  Drug uptake: 5.55 % ID/g
Heart [15]
  Drug uptake: 5.33 % ID/g
Heart [16]
  Drug uptake: 4.18 % ID/g
Liver [17]
  Drug uptake: 45.73 % ID/g
Liver [18]
  Drug uptake: 46.86 % ID/g
Liver [19]
  Drug uptake: 26.91 % ID/g
Liver [20]
  Drug uptake: 15.74 % ID/g
Liver [21]
  Drug uptake: 11 % ID/g
Spleen [22]
  Drug uptake: 9.14 % ID/g
Spleen [23]
  Drug uptake: 11.2 % ID/g
Spleen [24]
  Drug uptake: 9.4 % ID/g
Spleen [25]
  Drug uptake: 6.38 % ID/g
Spleen [26]
  Drug uptake: 7.21 % ID/g
Lung [27]
  Drug uptake: 26.17 % ID/g
Lung [28]
  Drug uptake: 16.37 % ID/g
Lung [29]
  Drug uptake: 12.95 % ID/g
Lung [30]
  Drug uptake: 10.45 % ID/g
Lung [31]
  Drug uptake: 7.08 % ID/g
Kidney [32]
  Drug uptake: 4.82 % ID/g
Kidney [33]
  Drug uptake: 6.61 % ID/g
Kidney [34]
  Drug uptake: 6.42 % ID/g
Kidney [35]
  Drug uptake: 6.33 % ID/g
Stomach [36]
  Drug uptake: 0.39 %ID
Stomach [37]
  Drug uptake: 2.6 %ID
Stomach [38]
  Drug uptake: 5.11 %ID
Stomach [39]
  Drug uptake: 8.9 %ID
Stomach [40]
  Drug uptake: 20.22 %ID
Muscle tissue [41]
  Drug uptake: 1.61 % ID/g
Muscle tissue [42]
  Drug uptake: 2.23 % ID/g
Muscle tissue [43]
  Drug uptake: 2.12 % ID/g
Muscle tissue [44]
  Drug uptake: 3.95 % ID/g
Muscle tissue [45]
  Drug uptake: 2.83 % ID/g
Kidney [46]
  Drug uptake: 5.92 % ID/g
